# This is a sample that favours compounds with a hit; in the whole collection about 3% have one here.
# esBAF inh = blocks esBAF chromatin remodeling in mouse ES cells | Bmi1-luciferase knock-in reporter, 24 h; 100% = twice the neutral-well signal | reporter increase, % at 12.5 µM | actives 2% (n = 350,000); in the data active = activation above about 40%; inconclusive = no clear call, values can overlap the other calls;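 also: 0% = median of the plate's neutral control wells and 100% = double that signal; a rise in the Bmi1 reporter signal indicates esBAF inhibition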
# MITF TRPM1 HTS = MITF TRPM1 promoter activation in melanoma cells; SK-MEL-5 TRPM1-promoter luciferase, 24 h; % of positive control, neutral wells = 0; activation, % at 12.5 µM; actives 0.75% (n = 300,000);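 active = mean activation of at least 80% with every replicate also reaching 80%; inconclusive = mean reaches 80% but some replicate falls short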;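 also: 0% = neutral control wells and 100% = parthenolide positive control wells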
# Wnt bcat act = activates Wnt/beta-catenin signaling in a reporter cell assay; activator, plate reader; activation, % at 9.35 µM; actives 1.2% (n = 300,000); in the data active = activation above about 30%, passing the limit was not always enough; inconclusive = no clear call, values can overlap the other calls;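 also: 0% = neutral control wells and 100% = positive control wells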
# CASP6 VEID inh = inhibitors of human caspase-6; P55212; AID 686996; actives 0.53% (n = 350,000); purified caspase-6, Z-VEID-R110 cleavage fluorescence; inhibition, % at 12.5 µM;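 active = mean inhibition across replicates at least about 35%, with every replicate also reaching that limit, limit read from the data; inconclusive = only one of the two criteria met; inactive = neither criterion met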;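 also: 0% = median of neutral control wells and 100% = no fluorescence left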
# Target sequence (P55212 24-179 limits assumed): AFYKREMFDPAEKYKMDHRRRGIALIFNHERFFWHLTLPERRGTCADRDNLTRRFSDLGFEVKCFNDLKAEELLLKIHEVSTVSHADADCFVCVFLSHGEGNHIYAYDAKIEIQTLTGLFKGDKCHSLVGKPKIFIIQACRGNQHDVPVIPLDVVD
# Target sequence (P55212 194-293 limits assumed): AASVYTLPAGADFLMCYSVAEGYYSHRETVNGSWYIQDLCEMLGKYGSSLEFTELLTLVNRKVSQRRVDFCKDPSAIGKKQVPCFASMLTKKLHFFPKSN
# XiGFP reactiv = reactivates the inactive X chromosome in mouse fibroblasts; actives 0.055% (n = 360,000); AID 743238; activation, % at 7.58 µM; XiGFP mouse fibroblasts, % GFP-positive cells imaging, 3 d; cells co-treated with 5-aza-dC sensitizer; scaled so ellipticine positive control = 100%;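 active = mean normalized replicate activation at least 10% and every replicate at or above 10%; inconclusive = only one of the two criteria met; inactive = mean below 10% and not all replicates reach 10%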;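 also: 0% = median of on-plate neutral control wells and 100% = ellipticine 6 µM median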
#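 Assay system: SV40-immortalized XiGFP fibroblast cells, line 68-5-11; buffer or medium: DMEM plus 5-aza-dC sensitizer; compound: one concentration, pinned; timing: compounds 3 days, fix/stain 15 min at room temperature; benchmarks: positive control ellipticine, 6 µM final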
# NSD2 inh = blocks human histone methyltransferase NSD2; O96028; AID 743445; actives 0.54% (n = 310,000); NSD2 peptide methylation, AlphaScreen, 120 min; inhibition, % at 12.5 µM; in the data active = inhibition above about 50%
# The depositor's hits bear a star; ? = inconclusive; / = no result shown.
SMILES,esBAF inh,MITF TRPM1 HTS,Wnt bcat act,CASP6 VEID inh,XiGFP reactiv,NSD2 inh
CC1(C)Cc2c(cnn2-c2cccc(F)c2)C(NC(=O)CCN2CCCC2=O)C1 (stereo not drawn),3.9,-3.5,-0.2,-0.7,0.1,-1.6
C[C@@H]1CN([C@@H](C)CO)C(=O)c2cc(NC(=O)C3CCCCC3)ccc2O[C@@H](C)CCCCO[C@H]1CN(C)Cc1ccc(C(F)(F)F)cc1,3.3,/,/,/,-0.1,/
COc1ccc(C)cc1NC(=O)c1ccc2c(c1)OCO2,10.8,0.1,/,/,/,-1.8
CC(=O)N(C)C[C@H]1Oc2cc(-c3cccc(F)c3)ccc2S(=O)(=O)N([C@@H](C)CO)C[C@@H]1C,8.2,/,/,-0.8,1.0,/
CCC(=O)Nc1ccc2c(c1)C(=O)N(C)[C@H]1CC[C@H](CC(=O)NCCc3ccncc3)O[C@@H]1CO2,/,/,/,/,0.0,/
CCCNC(=O)N1C[C@@H]2[C@H](c3ccccc31)[C@@H](CO)N2Cc1ccccc1F,-0.4,/,/,-1.7,0.2,/
Cn1nnnc1SCc1ccc(C(=O)Nc2ccc(Br)cc2)cc1,72.3*,30.1,/,/,/,-1.6
Cc1ccc(S(=O)(=O)N(C)C[C@@H]2Oc3ccc(NC(=O)Nc4cccc5ccccc45)cc3C(=O)N([C@H](C)CO)C[C@@H]2C)cc1,1.2,/,/,/,-0.8,/
COC(=O)c1nn(-c2ccc3c(c2)OCO3)cc1O,/,44.2,/,/,/,2.8
Cc1ccnc(NC(=O)c2ccc(S(=O)(=O)N3CCCCCC3)cc2)c1,/,83.5*,33.7*,-1.6,0.1,0.5
O=C(OC1CCCCC1)c1ccc(NC(=O)C2CCCCC2)cc1,/,13.6,/,/,/,43.2
CCc1ccccc1Nc1nc(-c2cccnc2)cs1,23.0,/,18.3,-1.9,-0.1,3.6
CCCCN1CCc2c([nH]c3ccc(C)cc23)C1=O,?,67.1,36.6*,/,/,1.0
COc1ccc2c3c([nH]c2c1)[C@@H](CO)N(Cc1cccnc1)CC31CN(C(=O)c2cccnc2)C1,/,/,/,/,0.3,/
CC(=O)c1ccc(N=C2C(=O)Nc3ccccc32)cc1,2.8,/,0.0,-2.8,-0.1,/
COc1ccccc1NCCC(=O)O,/,-1.6,1.3,-0.6,0.0,-2.1
Cn1cc(Cl)c(/C(N)=N/OC(=O)c2ccccc2C(F)(F)F)n1,50.8*,76.0,20.4,0.1,0.2,/
COc1ccc(N=C(C)C2=C(O)CSC2=O)cc1,31.1,-5.8,16.1,-1.7,/,-0.3
COC(=O)CCc1c(C)c(C(=O)c2ccc(F)cc2)c2ccccn12,/,3.5,4.6,0.2,0.0,-1.0
Cc1csc(NC(=O)CSc2nnc(-c3ccoc3C)o2)n1,43.1*,/,20.6,/,/,-5.6
COc1ccc(NC(=O)Nc2ccc3c(c2)C(=O)N([C@@H](C)CO)C[C@@H](C)[C@@H](CN(C)C(=O)Cc2ccccc2)OCCCC[C@H](C)O3)cc1,-0.6,/,/,6.1,0.2,/
COc1ccc(C(=O)Nc2cc(C(C)=O)c(/C=C/N(C)C)oc2=O)cc1,0.5,13.0,5.3,/,/,1.1
COc1cccc(C#Cc2cnc3c(c2)C(=O)N([C@H](C)CO)C[C@H](C)[C@@H](CN(C)C)O3)c1,-4.0,/,/,2.9,0.0,/
C=CC[C@]1(C(=O)N(C)C)N=C(c2ccc(OCCCO)cc2)O[C@H]1c1ccccc1,/,/,/,2.4,/,/
O=C(c1ccc(F)cc1)c1cc2ccccc2o1,63.9*,?,65.3*,/,/,/
SMILES,esBAF inh,MITF TRPM1 HTS,Wnt bcat act,CASP6 VEID inh,XiGFP reactiv,NSD2 inh
O=C(NC1=NN(c2ccccc2)CC1)Nc1ccccc1F,/,26.7,?,-0.7,50.3*,-2.5
CC(=O)c1c(C)[nH]c(C(=O)Nc2ccc(Cl)cc2)c1C,60.2*,77.1,14.0,4.1,0.1,-1.8
Cc1sc(NC(=O)C2CCCCC2C(=O)O)c(C(N)=O)c1-c1ccc(C(C)C)cc1 (stereo not drawn),62.3*,30.8,/,/,/,4.5
N#Cc1nc(-c2ccc(OCc3ccccc3)cc2)oc1NCc1ccco1,2.2,11.2,/,/,/,0.7
C#Cc1ccc([C@@H]2C=C(C(=O)N3CCCCCCC3)O[C@H](OCC)[C@H]2CCCO)cc1,/,/,/,-2.3,/,/
COc1cc(Cl)c(C)cc1NC(=O)c1ccc2c(c1)OCO2,46.1*,/,1.5,1.5,0.0,-4.0
CC(=O)Nc1ccccc1C(=O)C(=O)Nc1cccc(C(=O)NC2CC2)c1,47.8*,23.0,/,/,0.6,0.7
NS(=O)(=O)c1ccc(NC(=O)CSc2nnc(NC3CC3)s2)cc1,5.3,7.1,0.4,36.0*,0.4,13.9
CCCCC(=O)c1c(O)c2ccccc2oc1=O,58.5*,-6.3,/,/,/,2.1
Cc1ccccc1-c1nc(-c2ccc(NC(=O)c3ccc(Br)o3)cc2)no1,48.6*,71.1,/,/,/,0.0
O=C(Nc1nc2ccccc2s1)c1ccc2sc([C@H]3C[C@H](O)[C@@H](CO)O3)nc2c1,55.0*,/,4.5,-0.3,0.3,0.0
CCCC(=O)Nc1ccc2c(c1)OC[C@H](C)N(C(=O)C1CCCC1)C[C@H](C)[C@@H](OC)CN(C)C2=O,2.8,/,/,-1.1,0.3,/
Nc1ccc2c(c1)C(=O)c1ccccc1-2,15.3,/,31.7*,-0.5,-0.1,/
Cc1ccc(/C=C(\C#N)C(=O)NCC2CCCO2)o1 (stereo not drawn),13.4,10.0,78.3*,4.3,0.1,6.1
Brc1ccc(N=NNc2ccccc2)cc1,53.5*,49.4,16.5,-0.5,0.3,6.5
O=C1CCC(c2ccccc2)c2ccccc21 (stereo not drawn),1.7,/,51.8*,1.6,-0.1,-1.7
O=C(Nc1nnc(-c2ccc(F)cc2)s1)Nc1ccccc1F,/,/,6.8,0.0,0.0,-3.2
COc1c(Cl)cc(C(=O)Nc2cccnc2)cc1Cl,6.2,/,-0.5,-3.0,-0.1,-4.4
CCC(=O)Nc1ccc2c(c1)OC[C@@H](C)N(C(=O)Cc1ccccn1)C[C@H](C)[C@H](OC)CN(C)C2=O,/,/,/,/,0.0,/
CC1CCc2sc(NC(=S)NC(=O)c3ccccc3)c(C#N)c2C1 (stereo not drawn),58.1*,52.3,6.7,0.2,0.3,5.3
O=C(Cc1csc(NC(=O)Nc2ccc(Cl)cc2)n1)NC1CCCC1,31.4,17.6,3.1,-1.7,0.0,1.6
Cc1ccc(-c2csc(Nc3ccccn3)n2)cc1,-58.6,-9.7,1.7,-1.0,0.0,1.7
S=C(c1ccc(-c2ccccc2Cl)o1)N1CCOCC1,31.3,76.3,/,/,/,4.7
Cn1c(C(=O)N2CCCC(Nc3ccc(F)cc3)C2)cc2ccccc21 (stereo not drawn),-0.1,-5.9,-1.0,40.8*,0.3,5.6
CCOC(=O)c1c(C)[nH]c(N=Nc2ccccc2)c1C,88.8*,70.9,/,/,/,1.4
COc1ccc(C2CC(c3ccc4ccccc4c3OC(C)=O)=NN2C(C)=O)cc1 (stereo not drawn),/,/,58.2*,-0.1,0.1,-2.0
